Test results as given in ChEMBL document CHEMBL1131319, “(3R,4S)-3-[4-(4-fluorophenyl)-4-hydroxypiperidin-1-yl]chroman-4,7-diol: a conformationally restricted analogue of the NR2B subtype-selective NMDA antagonist (1S,2S)-1-(4-hydroxyphenyl)-2-(4-hydroxy-4-phenylpiperidino)- 1-propanol” (J Med Chem, 1998).
Calls of active or inactive are those of the source. The rule behind the calls is not given here.

Assays:
[1] = Displacement of racemic [3H]CP-101606 from rat forebrain membrane N-methyl-D-aspartate glutamate receptor 2B
[2] = organism: Rattus norvegicus; assay: Compound was tested for neuroprotection against NMDA-Induced toxicity in cultured rat hippocampal neurons.; assay type: functional
[3] = molecular target: T1, Glutamate receptor ionotropic, NMDA 2B (Rattus norvegicus, UniProt Q00960); assay: Ability to displace of racemic […] of [3H]CP-101606 binding to N-methyl-D-aspartate glutamate receptor 2B in rat forebrain membranes.; assay type: cell membranes, Membrane
[4] = system: Rattus norvegicus; assay: Compound was evaluated for blockade of CSD in rats; rat protected /tested(mg/kg iv bolus+mg/kgh iv infusion) = 2/3 (0.6+0.6); assay type: functional, organism-based
[5] = Compound was evaluated for blockade of CSD as rats protected/ rats tested after a iv dose of 0.6 mg/kg followed by an infusion of 0.6 mg/kgh; 2/3; assay type: functional, organism-based
[6] = system: Rattus norvegicus; assay: Compound was evaluated for blockade of CSD in rats; rat protected /tested(mg/kg iv bolus+mg/kgh iv infusion) = 0/2 (0.2+0.2); assay type: functional, organism-based
[7] = Compound was evaluated for blockade of CSD as rats protected/ rats tested after a iv dose of 2 mg/kg followed by an infusion of 2 mg/kgh; 2/2; assay type: functional, organism-based
[8] = Compound was evaluated for blockade of CSD as rats protected/ rats tested after a iv dose of 0.2 mg/kg followed by an infusion of 0.2 mg/kg/h; 0/2; assay type: functional, organism-based
[9] = system: Mus musculus; assay: Compound was evaluated in vivo for blockade of NMDA-stimulated fos induction in mouse; assay type: functional
[10] = system: Rattus norvegicus; assay: Compound was evaluated in vivo for blockade of haloperidol induced catalepsy in rat when administered subcutaneously; assay type: functional; settings: sc
Procedure, shortened: (§1)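 Rats given haloperidol were scored for catalepsy as remaining perched on an elevated bar. Test drug was given peripherally beforehand. ED50 in mg/kg ± SEM.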

[11] = organism: Rattus norvegicus; assay: Compound was tested for neuroprotection against NMDA-Induced toxicity in cultured hippocampal neurons.; assay type: functional
Procedure, shortened: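 Neuron loss was induced by NMDA or glutamate in primary rat hippocampal neuron cultures, and inhibition of that loss was measured.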

[12] = molecular target: T1, Glutamate receptor ionotropic, NMDA 2B; assay: Compound was evaluated for its blocking effect against N-methyl-D-aspartate glutamate receptor 2B; design: species or system xenopus oocytes
[13] = system: Rattus norvegicus; assay: Compound was evaluated in vivo for blockade of haloperidol induced catalepsy in rat when administered perorally; assay type: functional; settings: po; procedure, shortened: as §1
[14] = system: Mus musculus; assay: Compound was evaluated in vivo for blockade of NMDA-stimulated fos induction in mouse when administered intravenously.; assay type: functional; settings: iv
[15] = system: Rattus norvegicus; assay: Compound was evaluated in vivo for blockade of haloperidol induced catalepsy in rat when administered perorally.; assay type: functional; settings: po; procedure, shortened: as §1

T1 sequence (Q00960 whole entry, the tested form may be a part): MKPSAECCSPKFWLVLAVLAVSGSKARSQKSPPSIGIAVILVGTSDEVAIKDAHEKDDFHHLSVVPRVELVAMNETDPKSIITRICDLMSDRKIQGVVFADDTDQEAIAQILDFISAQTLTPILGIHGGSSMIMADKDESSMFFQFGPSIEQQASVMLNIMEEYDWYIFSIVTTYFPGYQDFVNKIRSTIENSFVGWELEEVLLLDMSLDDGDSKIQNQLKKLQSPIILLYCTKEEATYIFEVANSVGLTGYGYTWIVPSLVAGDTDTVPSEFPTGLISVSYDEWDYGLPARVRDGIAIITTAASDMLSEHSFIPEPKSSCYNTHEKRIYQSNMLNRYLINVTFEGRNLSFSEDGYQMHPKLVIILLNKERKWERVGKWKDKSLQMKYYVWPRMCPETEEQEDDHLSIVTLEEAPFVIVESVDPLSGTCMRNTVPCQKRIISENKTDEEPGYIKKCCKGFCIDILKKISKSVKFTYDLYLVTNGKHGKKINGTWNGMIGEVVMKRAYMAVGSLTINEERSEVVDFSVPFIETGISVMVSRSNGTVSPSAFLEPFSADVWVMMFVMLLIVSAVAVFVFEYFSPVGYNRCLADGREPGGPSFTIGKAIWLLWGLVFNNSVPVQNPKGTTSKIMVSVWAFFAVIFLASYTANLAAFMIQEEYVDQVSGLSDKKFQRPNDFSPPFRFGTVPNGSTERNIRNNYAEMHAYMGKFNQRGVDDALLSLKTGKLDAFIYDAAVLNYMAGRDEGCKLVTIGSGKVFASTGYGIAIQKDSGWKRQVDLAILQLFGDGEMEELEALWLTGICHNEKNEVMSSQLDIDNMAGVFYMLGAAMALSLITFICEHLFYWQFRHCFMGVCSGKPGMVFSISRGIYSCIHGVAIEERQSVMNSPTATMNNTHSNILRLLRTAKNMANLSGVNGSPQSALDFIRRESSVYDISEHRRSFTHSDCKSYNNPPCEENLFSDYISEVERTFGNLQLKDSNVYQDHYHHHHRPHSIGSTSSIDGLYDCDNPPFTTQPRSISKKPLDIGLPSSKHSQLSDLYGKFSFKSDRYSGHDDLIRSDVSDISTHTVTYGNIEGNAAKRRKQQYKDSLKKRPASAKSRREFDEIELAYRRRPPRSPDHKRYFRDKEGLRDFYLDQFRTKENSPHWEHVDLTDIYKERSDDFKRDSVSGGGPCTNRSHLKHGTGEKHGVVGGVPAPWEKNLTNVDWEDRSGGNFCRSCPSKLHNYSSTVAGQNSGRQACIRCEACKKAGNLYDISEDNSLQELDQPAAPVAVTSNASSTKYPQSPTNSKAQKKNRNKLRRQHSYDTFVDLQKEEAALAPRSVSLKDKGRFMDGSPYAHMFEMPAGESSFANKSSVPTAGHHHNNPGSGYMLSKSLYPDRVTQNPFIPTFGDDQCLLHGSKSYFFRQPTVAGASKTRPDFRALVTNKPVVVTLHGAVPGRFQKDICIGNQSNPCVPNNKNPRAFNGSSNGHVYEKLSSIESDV

Structure (SMILES)	IC50 [1] [nM]	IC50 ([2]; Rattus norvegicus) [nM]	other results
Oc1ccc2c(c1)OC[C@@H](N1CCC(O)(c3ccccc3)CC1)[C@H]2O (stereo in doubt; 5a)	31	–	IC50 [2]: 9 nM
Oc1ccc2c(c1)OC[C@@H](N1CCC(Cc3ccccc3)CC1)[C@H]2O	130	160	–
Oc1ccc2c(c1)OC[C@@H](N1CCC(O)(c3ccc(F)cc3)CC1)[C@H]2O (stereo in doubt; 10a)	28	5	–
Oc1ccc2c(c1)OC[C@@H](N1CCC(O)(c3ccc(F)cc3)CC1)C2	–	–	IC50 [3]: 300 nM
Oc1ccc2c(c1)OC[C@@H](N1CCC(c3ccccc3)CC1)[C@H]2O	–	25	–
Oc1ccc2c(c1)OC[C@@H](N1CCC(O)(c3ccc(F)cc3)CC1)[C@H]2O (stereo in doubt; 12a) [listing 1 of 2 here]	–	–	Blockade effect [4]: Partially active; Ratio [5]: Partially active; Blockade effect [6]: inactive; Ratio [7]: Active; Ratio [8]: inactive
Oc1ccc2c(c1)OC[C@@H](N1CCC(O)(c3ccccc3)CC1)[C@H]2O (stereo in doubt; 3a)	54	–	IC50 [2]: 129 nM
Oc1ccc2c(c1)OC[C@@H](N1CCC(O)(CCc3ccccc3)CC1)[C@H]2O	–	20	–
Oc1ccc2c(c1)OC1C[C@]1(N1CCC(O)(c3ccc(F)cc3)CC1)[C@H]2O (stereo not given in full)	–	1000	–
C[C@@H]([C@@H](O)c1ccc(O)cc1)N1CCC(O)(c2ccccc2)CC1 [TRAXOPRODIL]	27	–	ED50 [9]: 1 mg/kg; ED50 [10]: 0.4 mg/kg; IC50 [11]: 11 nM
Oc1ccc2c(c1)OC[C@@H](N1CCC(O)(c3ccc(C(F)(F)F)cc3)CC1)[C@H]2O	20	–	–
Oc1ccc2c(c1)OC[C@@H](N1CCC(O)(c3ccccc3)CC1)[C@@H]2O	–	383	–
Oc1ccc2c(c1)OC[C@H](N1CCC(O)(c3ccccc3)CC1)[C@@H]2O	107	108	–
CO[C@H]1c2ccc(O)cc2OC[C@H]1N1CCC(O)(c2ccc(F)cc2)CC1	> 300	–	–
COc1ccc2c(c1)OC[C@@H](N1CCC(O)(c3ccc(F)cc3)CC1)[C@H]2O	> 300	–	–
Oc1ccc2c(c1)OC[C@@H](N1CCC(O)(c3ccc(F)cc3)CC1)[C@H]2O (stereo in doubt; 12a) [listing 2 of 2 here]	18	–	IC50 [12]: 206 nM; ED50 [10]: 0.3 mg/kg; ED50 [13]: 1.2 mg/kg; IC50 [2]: 4 nM; ED50 [14]: 4 mg/kg
Oc1cc2c(cc1F)[C@H](O)[C@H](N1CCC(O)(c3ccc(F)cc3)CC1)CO2	17	23	–
Oc1ccc2c(c1)OC[C@@H](N1CCC(O)(Cc3ccccc3)CC1)[C@H]2O	–	533	–
Oc1ccc2c(c1)OC[C@H](N1CCC(O)(c3ccc(F)cc3)CC1)[C@@H]2O	35	11	ED50 [10]: 1.1 mg/kg; ED50 [15]: 6.8 mg/kg
